The record followed here is ChEMBL document CHEMBL4130474, “Spirotriazoline oxindoles: A novel chemical scaffold with in vitro anticancer properties” (Eur J Med Chem, 2017).

Series [1] deals with MDA-MB-231. In words: Induction of cell cycle arrest in human MDA-MB-231 cells at antiproliferative IC50 level by propidium iodide staining based flow cytometry. The series is classed as functional. A general note: Flow cytometry measures light scatter and fluorescence of single cells or particles in a stream.
The nature of series [2]: Selectivity index, ratio of IC50 for antiproliferative activity in HEK293T cells to IC50 for antiproliferative activity in human MCF7 cells. It counts as toxicity, cell-based. As to conditions: HEK293T cells versus MCF7 cells, read-out: Ratio IC50. In outline:
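Ratio of HEK 293T IC50 to MCF-7 IC50 from 72 h MTT assays.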

The subject of series [3] is MDA-MB-231. In words: Antiproliferative activity in human MDA-MB-231 cells incubated for 72 hrs by MTT assay. It counts as functional, cell-based. As to conditions: MDA-MB-231, 72 h. In outline: (§1)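 Cells grown in RPMI 1640 with 10% FBS, penicillin/streptomycin; seeded at 2 × 10⁵ cells/mL, allowed to adhere 24 h, then exposed 72 h to compounds diluted in medium from DMSO stocks. MTT added after medium change, 3 h, formazan dissolved in DMSO, absorbance at 570 nm. Triplicate wells, at least 3 independent experiments; IC50 by non-linear regression.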
In general terms: Tetrazolium dyes change colour on reduction, which living cells bring about.

Series [4] is described as follows: […], ratio of IC50 for antiproliferative activity in HEK293T cells to IC50 for antiproliferative activity in human MDA-MB-231 cells. It counts as toxicity, cell-based. As to conditions: HEK293T cells versus MDA-MB-231 cells, read-out: Ratio IC50. In outline:
(§2)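 Ratio of HEK 293T IC50 to MDA-MB-231 IC50 from 72 h MTT assays.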

Series [5] has as its system MDA-MB-231. In words: Induction of apoptosis in human MDA-MB-231 cells assessed as increase in caspase3/7 activity at antiproliferative IC50 level incubated for 48 hrs by Caspase-Glo 3/7 Assay. It counts as functional.
The nature of series [6]: Selectivity index, ratio of IC50 for antiproliferative activity in HEK293T cells to IC50 for antiproliferative activity in human MDA-MB-231 cells. The series is classed as toxicity, cell-based. The conditions noted are these: HEK293T cells versus MDA-MB-231 cells, read-out: Ratio IC50. In outline:
as §2

The nature of series [7]: Potency index, ratio of IC50 for antiproliferative activity in human MCF7 cells to IC50 for antiproliferative activity in human MDA-MB-231 cells. The series is classed as functional.
Series [8] relates to HCT-116. In words: Antiproliferative activity in p53 (+/+) human HCT116 cells incubated for 72 hrs by MTS assay. The series is classed as functional, cell-based. The conditions noted are these: HCT-116, 72 h. In outline: (§3)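 HCT116 p53(+/+) or p53(−/−) seeded at 1 × 10⁵ cells/mL, adhered 24 h, then treated 72 h with compounds diluted from DMSO stocks. Viability by MTS (CellTiter96 AQueous) with absorbance at 490 nm. Duplicate wells, three independent experiments; IC50 by non-linear regression.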

Series [9] relates to HEK-293T. In words: Antiproliferative activity in human HEK293T cells incubated for 72 hrs by MTT assay. It counts as cell-based. In outline: as §1
The nature of series [10]: Selectivity index, ratio of IC50 for antiproliferative activity in HEK293T cells to IC50 for antiproliferative activity in human p53 (-/-) human HCT116 cells. It counts as toxicity, cell-based. As to conditions: HEK293T cells versus p53 (-/-) HCT116 cells, read-out: Ratio IC50.
A short description of series [11]: Potency index, ratio of IC50 for antiproliferative activity in human p53 (+/+) human HCT116 cells to IC50 for antiproliferative activity in human MDA-MB-231 cells. The series is classed as functional.
The test system of series [12] is HCT-116. In words: Antiproliferative activity in p53 (-/-) human HCT116 cells incubated for 72 hrs by MTS assay. The conditions noted are these: HCT-116, 72 h. It counts as functional, cell-based. In outline: as §3
The test system of series [13] is MCF7. In words: Antiproliferative activity in human MCF7 cells incubated for 72 hrs by MTT assay. It counts as functional, cell-based. The conditions noted are these: MCF7, 72 h. In outline:
as §1

The nature of series [14]: Potency index, ratio of IC50 for antiproliferative activity in human p53 (-/-) human HCT116 cells to IC50 for antiproliferative activity in human MDA-MB-231 cells. The series is classed as functional.
A short description of series [15]: Selectivity index, ratio of IC50 for antiproliferative activity in HEK293T cells to IC50 for antiproliferative activity in human p53 (+/+) human HCT116 cells. The series is classed as toxicity, cell-based. As to conditions: HEK293T cells versus p53 (+/+) HCT116 cells, read-out: Ratio IC50.

Activity calls are given as the source filed them. The calls are words filed in the database; no cut-off is given here.

For `O=C1Nc2ccc(Br)cc2C12N(c1ccccc1)N=C(c1ccccc1)N2c1ccccc1` (stereo not given), the outcome in series [1] was inactive. Besides, the selectivity ratio in series [2] was 2.4 to 2.5; in series [4], no less than 2.5; in [6], no less than 2.4; in series [10], 2.5; in series [15], 2.5. In addition, the IC50 – broadly, the concentration that inhibits the measured activity by half – in [3] is 6.7 µM; in series [8], 22.2 µM; in series [9], 56.3 µM; in series [12], 22.5 µM; in [13], 23 µM. In series [5], the “fold change (FC)” value worked out at 2.5. The “Ratio IC50” value in series [7], in series [11] and in series [14] was “>=2.4” throughout.
